Experimental findings from ChEMBL document CHEMBL1139837, “Synthesis and transfection efficiencies of new lipophilic polyamines” (J Med Chem, 2007) are described below.

Calls of active or inactive are those of the source. A value given as a limit tells only on which side of the number the result lay.

In data set [1] the test system is CHO-K1. The experiment in a line: Transfection efficiency in eGFP encoding DNA transfected CHOK1 cells after 24 hrs at 5 ug/mL. In kind it is functional, Cricetulus griseus. In outline:
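Subconfluent (~50%) CHO-K1 cells were exposed 4 h at 37 °C in F12K to 1 µg/mL eGFP plasmid complexed with lipid (0.5, 2.5 or 5 µg/mL). Medium was then replaced with growth medium for 24 h. Trypsinized cells were scored by FACS. The gate was set above the no-plasmid/no-lipid threshold (5.5), giving % GFP-positive cells; mean ± SD.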

The subject of data set [2] is CHO-K1. Kind of data set: Increase in uptake of DNA in CHOK1 cells after 4 hrs. The class given is functional, cell-based. Particulars: Cricetulus griseus. Put shortly:
(§1)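 Confluent CHO-K1 cells, rinsed, were incubated 4 h at 37 °C in serum-free F12K with 1 µg/mL Alexa Fluor-488-labeled DNA complexed with cationic lipid at 0.5, 2.5 or 5 µg/mL. Cells were washed with PBS, trypsinized, washed with ice-cold PBS/1% BSA to remove surface signal, then assayed by flow cytometry for internalized fluorescence. Gated percent positive cells were set against DNA-only cells; mean ± SD.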

Data set [3] concerns CHO. Kind of data set: Survival of CHO cells after 48 hrs upto 6.4 uM. In kind it is functional, Cricetulus griseus. In outline: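 CHO cells grown at 37 °C, 5% CO2, in RPMI with 10% fetal calf serum, 2 mM glutamine, penicillin/streptomycin and 2 mM aminoguanidine. Viability was checked by trypan blue before each run. Cells were plated at 2e3 cells/mL in 96-well plates and dosed after overnight incubation. DMSO was kept below 40 µM. Growth after 48 h was read as MTT formazan absorbance at 540 nm.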

In data set [4] the test system is CHO-K1. The experiment in a line: Increase in uptake of DNA in CHOK1 cells after 4 hrs at 5 ug/mL. The class given is functional, cell-based. Particulars: Cricetulus griseus. Put shortly:
as §1

Data set [5] has as its system CHO. The experiment in a line: Cytotoxicity against CHO cells after 24 hrs at 0.5 uM. In kind it is cell-based, Cricetulus griseus. The conditions noted are these: chinese hamster.
The nature of data set [6]: Inhibition of [14C]spermine uptake into polyamine transporter in CHOK1 cells. The conditions noted are these: Cricetulus griseus, CHO-K1. In kind it is cell-based. In outline:
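Subconfluent CHO-K1 cells were rinsed three times in F12K and dosed with varying compound concentrations. They were incubated 20 min with 1 µM [14C]spermine (31 Ci/mol) in serum-free medium, rinsed (including 1 mM spermine washes), and lysed in 0.5 M NaOH for 1 h at 37 °C. Lysates were neutralized and scintillation-counted to give an IC50.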

Regarding `CCCCCCCC/C=C/CCCCCCCCOc1ccc(CNCCCCCCCCN)cc1OCCCCCCCC/C=C/CCCCCCCC`, the Activity is 23% in the data set on CHO-K1 [1] and “Dose-dependent effect” in the data set on CHO-K1 [2]. Further, in the data set on CHO [3], the Survival result is recorded as “>=90%”.
For the compound `CCCCCCCC/C=C/CCCCCCCCOc1ccc(CNCCCCNCCCCN)cc1OCCCCCCCC/C=C/CCCCCCCC`, the figures for the Activity in the data set with CHO-K1 [1] and in the data set with CHO-K1 [2] were 49% and “Dose-dependent effect”, respectively. In the data set on CHO-K1 [4], the outcome was Active. For the same compound, the Survival entry with CHO [3] is “>=90%”.
Turning to `CCCCCCCC/C=C/CCCCCCCCOc1ccc(C(=O)NCCCCNCCCCNCCCCN)cc1OCCCCCCCC/C=C/CCCCCCCC`, the Activity entry in the data set on CHO-K1 [2] was “Dose-dependent effect”; in the data set with CHO [5] it was 95%.
`CCCCCCCC/C=C/CCCCCCCCOc1ccc(CNCCCCN)cc1OCCCCCCCC/C=C/CCCCCCCC`: the Activity with CHO-K1 [1] was 38%; in the data set with CHO-K1 [2], “Dose-dependent effect”. The result with CHO-K1 [4] was Active. For the same compound, the Survival result in the data set on CHO [3] was “>=90%”.
Usually IC50 stands for the concentration that gives 50% inhibition. Low values mean higher potency, high ones lower potency. For the compound `CCCCCCCC/C=C/CCCCCCCCOc1ccc(CNCCCCNCCCCNCCCCN)cc1OCCCCCCCC/C=C/CCCCCCCC`, the concentration for half-maximal inhibition (IC50) in data set [6] came to 10 µM. Besides, the Activity with CHO-K1 [1] is 67%; in the data set on CHO-K1 [2], “Dose-dependent effect”. For the same compound, the result with CHO-K1 [4] was Active. The Survival result with CHO [3] was “>=90%”.
Regarding `CCCCCCCC/C=C/CCCCCCCCOc1ccc(CNCCOCCOCCN)cc1OCCCCCCCC/C=C/CCCCCCCC`, the Activity was 25% with CHO-K1 [1] and “Dose-dependent effect” in the data set with CHO-K1 [2]. Moreover, in the data set with CHO [3], the Survival entry is recorded as “>=90%”.
On the same counts, the results for `CCCCCCCC/C=C/CCCCCCCCOc1ccc(C(=O)NCCCCNCCCCN)cc1OCCCCCCCC/C=C/CCCCCCCC` are 40%, “Dose-dependent effect” and “>=90%”.
